From BindingDB's records for doi:10.1021/jm00165a017 (Abbott Laboratories, 1990) come the findings set out here.

For this test, the target named is T1, Polyunsaturated fatty acid 5-lipoxygenase (Rattus norvegicus, UniProt P12527).
T1 sequence (P12527 whole entry): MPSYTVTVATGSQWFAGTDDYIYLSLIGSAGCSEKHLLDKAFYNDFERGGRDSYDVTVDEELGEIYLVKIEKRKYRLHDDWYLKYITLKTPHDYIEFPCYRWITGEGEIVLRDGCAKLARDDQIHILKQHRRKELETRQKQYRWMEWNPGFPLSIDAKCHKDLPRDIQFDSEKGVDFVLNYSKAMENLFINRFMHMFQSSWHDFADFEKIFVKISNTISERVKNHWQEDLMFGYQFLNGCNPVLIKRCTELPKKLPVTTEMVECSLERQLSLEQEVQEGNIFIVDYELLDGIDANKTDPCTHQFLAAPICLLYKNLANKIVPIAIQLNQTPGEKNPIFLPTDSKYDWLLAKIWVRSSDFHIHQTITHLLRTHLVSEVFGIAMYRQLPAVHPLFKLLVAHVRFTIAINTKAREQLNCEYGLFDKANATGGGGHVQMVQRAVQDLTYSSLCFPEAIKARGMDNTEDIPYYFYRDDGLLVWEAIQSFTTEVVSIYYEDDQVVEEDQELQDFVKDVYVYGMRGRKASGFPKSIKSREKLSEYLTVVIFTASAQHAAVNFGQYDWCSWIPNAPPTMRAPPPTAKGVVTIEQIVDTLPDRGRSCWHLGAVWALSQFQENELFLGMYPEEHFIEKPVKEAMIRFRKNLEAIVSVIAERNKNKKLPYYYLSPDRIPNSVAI
In words: In vitro inhibitory activity against 5-lipoxygenase in rat basophilic leukemia cells(RBL-1). In short, it runs like this:
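Enzyme source: sonicated lysate of trypsin-harvested adherent RBL-1 cells (3.0 × 10^7 cells/mL in 10 mM BES, 10 mM PIPES, 1 mM EDTA, pH 6.8), 20000g 20-min supernatant. Compounds in DMSO preincubated with enzyme 20 min at 37 °C in buffer with 0.7 mM CaCl2, 100 mM NaCl. Radiolabelled 5-HETE counted after chromatography, corrected via [3H]5-HETE recovery.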

Broadly, the IC50 is the concentration that gives 50% inhibition. Molecule `CC(C)Cc1ccc(C(Cc2ccccc2)C(=O)N(C)O)cc1` (stereo unspecified) gave an IC50 of 1.5 µM.
